In ChEMBL document CHEMBL3112527, “Quinoline-pyrimidine hybrids: synthesis, antiplasmodial activity, SAR, and mode of action studies” (J Med Chem, 2014):
pIC50: −log10 of the molar value. Values after ≈ are worked out from the molar mass of the structure shown. Active and inactive are the calls of the source. The calls are words filed in the database; no cut-off is given here.

What was measured:
Influenza A virus H3N2 = assay: Antiviral activity against Influenza A virus H3N2 infected in MDCK cells assessed as inhibition of virus-induced cytopathicity; format: functional, organism-based
In short: (§1)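 Confluent monolayers in 96-well plates were inoculated with 100 CCID50 of virus in the presence of varying concentrations of compound. Read-out was inhibition of virus-induced cytopathicity, compared with untreated infected cultures. Cytotoxicity was judged microscopically or by MTT viability staining.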

[1] = tested on: Vesicular stomatitis virus; assay: Antiviral activity against Vesicular stomatitis virus infected in HEL cells assessed as inhibition of virus-induced cytopathicity; format: functional, organism-based; in short: as §1
[2] = Cytotoxicity against cat CRFK cells assessed as cell viability by MTS assay; format: cell-based, Felis catus
In short: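 CRFK cells were exposed to varying sample concentrations. Cell viability was measured with the colorimetric formazan-based MTS assay, and the 50% cytotoxic concentration (CC50) was derived from it.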

[3] = Solubility of the compound in octanol at pH 7.4 by HPLC analysis; format: physicochemical
Influenza A virus = assay: Antiviral activity against influenza A virus H1N1 infected in MDCK cells assessed as inhibition of virus-induced cytopathicity; format: functional, organism-based; in short: as §1
Human respirovirus 3 = assay: Antiviral activity against parainfluenza virus 3 infected in African green monkey Vero cells assessed as inhibition of virus-induced cytopathicity; format: functional, organism-based
In short: (§2)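 Confluent monolayers (HEL, Vero, HeLa or CrFK, as applicable) were inoculated with 100 CCID50 of virus, with 1 CCID50 being the dose that infects 50% of cultures. Infection ran in the presence of varying compound concentrations. Inhibition of virus-induced cytopathicity was scored against infected cultures left untreated.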

[4] = n-octanol-PBS buffer distribution coefficient, log D of the compound at pH 7.4 after 24 hrs by HPLC analysis; format: physicochemical
Human betaherpesvirus 5 [5] = assay: Antiviral activity against Cytomegalovirus AD169 infected in HEL cells assessed as inhibition of virus-induced cytopathicity; format: functional, organism-based
[6] = tested on: Vesicular stomatitis virus; assay: Antiviral activity against Vesicular stomatitis virus infected in human HeLa cells assessed as inhibition of virus-induced cytopathicity; format: functional, organism-based; in short: as §1
Plasmodium falciparum [7] = assay: Antiplasmodial activity against chloroquine-sensitive asexual erythrocytic stage of Plasmodium falciparum D10 assessed as parasite growth inhibition by lactate dehydrogenase assay; format: functional, organism-based
In short: (§3)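 Parasite lactate dehydrogenase assay (modified Makler method). Samples held as 20 mg/mL stocks in DMSO, diluted on test day. Full dose-response: starting at 10 μg/mL, 2-fold serial dilution in complete medium over 10 concentrations down to 0.02 μg/mL. Chloroquine, artesunate and MMV390048 served as references. IC50 from nonlinear dose-response curve fitting; mean of three independent experiments.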

Coxsackievirus B4 [8] = assay: Antiviral activity against Coxsackievirus B4 infected in African green monkey Vero cells assessed as inhibition of virus-induced cytopathicity; format: functional, organism-based; in short: as §2
Human betaherpesvirus 5 [9] = assay: Antiviral activity against Cytomegalovirus Davis infected in HEL cells assessed as inhibition of virus-induced cytopathicity; format: functional, organism-based
[10] = Aqueous solubility of the compound in PBS buffer at pH 7.4 after 24 hrs by HPLC analysis; format: physicochemical; settings: pH 7.4, 24 h
Human alphaherpesvirus 2 = assay: Antiviral activity against HSV-2 G infected in HEL cells assessed as inhibition of virus-induced cytopathicity; format: functional, organism-based; settings: strain G; in short: as §2
[11] = tested on: Respiratory syncytial virus; assay: Antiviral activity against Respiratory syncytial virus infected in human HeLa cells assessed as inhibition of virus-induced cytopathicity; format: functional, organism-based; in short: as §2
[12] = Cytotoxicity against human HeLa cells assessed as alteration of cell morphology by microscopic analysis; format: cell-based; settings: read-out: MIC
In short: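 Cells (Vero, HEL, MDCK or HeLa) were exposed to a range of sample concentrations. The value reported is the concentration required to cause a microscopically detectable alteration of normal cell morphology.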

Human alphaherpesvirus 1 [13] = assay: Antiviral activity against HSV-1 KOS infected in HEL cells assessed as inhibition of virus-induced cytopathicity; format: functional, organism-based; in short: as §2
Human alphaherpesvirus 3 = assay: Antiviral activity against Varicella-zoster virus infected in HEL cells assessed as inhibition of virus-induced cytopathicity; format: functional, organism-based
Feline coronavirus = assay: Antiviral activity against Feline coronavirus infected in cat CRFK cells assessed as inhibition of virus-induced cytopathicity; format: functional, organism-based; in short: as §2
Felid alphaherpesvirus 1 = assay: Antiviral activity against Feline herpesvirus infected in cat CRFK cells assessed as inhibition of virus-induced cytopathicity; format: functional, organism-based; in short: as §2
Human alphaherpesvirus 1 [14] = assay: Antiviral activity against thymidine kinase-negative acyclovir-resistant HSV-1 KOS infected in HEL cells assessed as inhibition of virus-induced cytopathicity; format: functional, organism-based; in short: as §1
Sindbis virus = assay: Antiviral activity against Sindbis virus infected in African green monkey Vero cells assessed as inhibition of virus-induced cytopathicity; format: functional, organism-based
Vaccinia virus = assay: Antiviral activity against Vaccinia virus infected in HEL cells assessed as inhibition of virus-induced cytopathicity; format: functional, organism-based; settings: Orthopoxvirus vaccinia; in short: as §1
[15] = tested on: Mammalian orthoreovirus 1; assay: Antiviral activity against Reovirus 1 infected in African green monkey Vero cells assessed as inhibition of virus-induced cytopathicity; format: functional, organism-based; in short: as §2
Coxsackievirus B4 [16] = assay: Antiviral activity against Coxsackievirus B4 infected in human HeLa cells assessed as inhibition of virus-induced cytopathicity; format: functional, organism-based; in short: as §2
Punta Toro virus = assay: Antiviral activity against Punta Toro virus infected in African green monkey Vero cells assessed as inhibition of virus-induced cytopathicity; format: functional, organism-based; in short: as §2
Plasmodium falciparum [17] = assay: Antiplasmodial activity against chloroquine-resistant asexual erythrocytic stage of Plasmodium falciparum Dd2 assessed as parasite growth inhibition by lactate dehydrogenase assay; format: functional, organism-based; in short: as §3
[18] = Selectivity index, ratio of CC50 for cat CRFK cells to IC50 for chloroquine-resistant asexual erythrocytic stage of Plasmodium falciparum Dd2; format: functional
In short: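 Ratio of CRFK CC50 (μM) to Dd2 IC50 […]. CC50 is the 50% cytotoxic concentration in feline kidney CRFK cells, measured as cell viability by colorimetric formazan-based MTS assay. Dd2 IC50 is from the parasite LDH growth-inhibition assay.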

SMILES | inhibition (Influenza A virus H3N2) | inhibition [1] | CC50 [2] [µM] | solubility [3] [µM] | inhibition (Influenza A virus) | inhibition (Human respirovirus 3) | logD at 24 h [4] | inhibition (Human betaherpesvirus 5 [5]) | inhibition [6] | pIC50 (Plasmodium falciparum [7]) | inhibition (Coxsackievirus B4 [8]) | inhibition (Human betaherpesvirus 5 [9]) | solubility [10] [µM] | inhibition (Human alphaherpesvirus 2) | inhibition [11] | MCC [12] [µM] | inhibition (Human alphaherpesvirus 1 [13]) | inhibition (Human alphaherpesvirus 3) | inhibition (Feline coronavirus) | inhibition (Felid alphaherpesvirus 1) | further results
Clc1ccc2c(NCCCCCCCNc3nccc(Cl)n3)ccnc2c1 | inactive | inactive | > 100 | 1.92 (≈ 0.776 µg/mL) | inactive | inactive | 1.16 | inactive | inactive | 6.42 | inactive | inactive | 0.13 (≈ 0.0526 µg/mL) | inactive | inactive | 4 | inactive | inactive | inactive | inactive | inhibition (Human alphaherpesvirus 1 [14]): inactive; inhibition (Sindbis virus): inactive; inhibition (Vaccinia virus): inactive; inhibition [15]: inactive; inhibition (Coxsackievirus B4 [16]): inactive; inhibition (Punta Toro virus): inactive
Clc1ccc2c(NCCCCCCCCNc3nccc(Cl)n3)ccnc2c1 | inactive | inactive | 10 | 2.91 (≈ 1.22 µg/mL) | inactive | inactive | 1.51 | inactive | inactive | 5.98 | inactive | inactive | 0.09 (≈ 0.0377 µg/mL) | inactive | inactive | 20 | inactive | inactive | inactive | inactive | inhibition (Human alphaherpesvirus 1 [14]): inactive; inhibition (Sindbis virus): inactive; inhibition (Vaccinia virus): inactive; inhibition [15]: inactive; inhibition (Coxsackievirus B4 [16]): inactive; inhibition (Punta Toro virus): inactive
Clc1ccc2c(NCCCCCCCCCCNc3nccc(Cl)n3)ccnc2c1 | inactive | inactive | 4.4 | 6.82 (≈ 3.04 µg/mL) | inactive | inactive | 1.99 | inactive | inactive | 5.48 | inactive | inactive | 0.07 (≈ 0.0312 µg/mL) | inactive | inactive | 4 | inactive | inactive | inactive | inactive | inhibition (Human alphaherpesvirus 1 [14]): inactive; inhibition (Sindbis virus): inactive; inhibition (Vaccinia virus): inactive; inhibition [15]: inactive; inhibition (Coxsackievirus B4 [16]): inactive; inhibition (Punta Toro virus): inactive
Clc1ccc2c(NCCCCCCCCCCCCNc3nccc(Cl)n3)ccnc2c1 | inactive | inactive | 19 | 19.4 (≈ 9.2 µg/mL) | inactive | inactive | 2.59 | inactive | inactive | 5.37 | inactive | inactive | 0.05 (≈ 0.0237 µg/mL) | inactive | inactive | 20 | inactive | inactive | inactive | inactive | inhibition (Human alphaherpesvirus 1 [14]): inactive; inhibition (Sindbis virus): inactive; inhibition (Vaccinia virus): inactive; inhibition [15]: inactive; inhibition (Coxsackievirus B4 [16]): inactive; inhibition (Punta Toro virus): inactive
Clc1ccc2c(NCCNc3ccnc(Cl)n3)ccnc2c1 | inactive | inactive | > 100 | 2.09 (≈ 0.698 µg/mL) | inactive | inactive | 0.489 | inactive | inactive | 5.84 | inactive | inactive | 0.68 (≈ 0.227 µg/mL) | inactive | inactive | 4 | inactive | inactive | inactive | inactive | inhibition (Human alphaherpesvirus 1 [14]): inactive; inhibition (Sindbis virus): inactive; inhibition (Vaccinia virus): inactive; inhibition [15]: inactive; inhibition (Coxsackievirus B4 [16]): inactive; inhibition (Punta Toro virus): inactive
C[C@H]1[C@H](OC(=O)CCC(=O)O)O[C@@H]2O[C@@]3(C)CC[C@H]4[C@H](C)CC[C@@H]1[C@@]24OO3 [ARTESUNATE] | – | – | – | – | – | – | – | – | – | 8.20 | – | – | – | – | – | – | – | – | – | – | –
Clc1ccc2c(NCCCNc3nccc(Cl)n3)ccnc2c1 | inactive | inactive | > 100 | 1.81 (≈ 0.63 µg/mL) | inactive | inactive | 0.657 | inactive | inactive | 6.61 | inactive | inactive | 0.4 (≈ 0.139 µg/mL) | inactive | inactive | > 100 | inactive | inactive | inactive | inactive | pIC50 (Plasmodium falciparum [17]): 6.32; inhibition (Human alphaherpesvirus 1 [14]): inactive; inhibition (Sindbis virus): inactive; Ratio CC50/IC50 [18]: >209; inhibition (Vaccinia virus): inactive; inhibition [15]: inactive; inhibition (Coxsackievirus B4 [16]): inactive; inhibition (Punta Toro virus): inactive
CS(=O)(=O)c1ccc(-c2cnc(N)c(-c3ccc(C(F)(F)F)nc3)c2)cc1 [MMV-048] | – | – | – | – | – | – | – | – | – | 8.05 | – | – | – | – | – | – | – | – | – | – | –
Clc1ccnc(N2CCOCC2)n1 | inactive | inactive | > 100 | 12.1 (≈ 2.42 µg/mL) | inactive | inactive | 0.13 | inactive | inactive | 4.82 | inactive | inactive | 9 (≈ 1.8 µg/mL) | inactive | inactive | > 100 | inactive | inactive | inactive | inactive | inhibition (Human alphaherpesvirus 1 [14]): inactive; inhibition (Sindbis virus): inactive; inhibition (Vaccinia virus): inactive; inhibition [15]: inactive; inhibition (Coxsackievirus B4 [16]): inactive; inhibition (Punta Toro virus): inactive
